# In article PMC3224553 (Bioorganic & medicinal chemistry letters, 2011):
# Test system: not listed separately
# Experiment: in vitro microsomal stability, mouse liver microsomes
# Type: in vitro ADME
# Conditions: not given
row,half-life [min],Compound
1,< 25,Cc1ccc(NS(=O)(=O)c2cc3c(cc2N(C)C)NC(=O)CC3)cc1C [Compound 52]
2,< 25,CNc1cc2c(cc1S(=O)(=O)Nc1ccc(C)c(C)c1)CCC(=O)N2 [Compound 54]
3,< 20,Cc1ccc(NS(=O)(=O)c2ccc3c(c2)CCC(=O)N3)cc1C [Compound 3]

# Target: hPK M2 (Homo sapiens, UniProt P14618)
# Sequence (P14618 whole entry): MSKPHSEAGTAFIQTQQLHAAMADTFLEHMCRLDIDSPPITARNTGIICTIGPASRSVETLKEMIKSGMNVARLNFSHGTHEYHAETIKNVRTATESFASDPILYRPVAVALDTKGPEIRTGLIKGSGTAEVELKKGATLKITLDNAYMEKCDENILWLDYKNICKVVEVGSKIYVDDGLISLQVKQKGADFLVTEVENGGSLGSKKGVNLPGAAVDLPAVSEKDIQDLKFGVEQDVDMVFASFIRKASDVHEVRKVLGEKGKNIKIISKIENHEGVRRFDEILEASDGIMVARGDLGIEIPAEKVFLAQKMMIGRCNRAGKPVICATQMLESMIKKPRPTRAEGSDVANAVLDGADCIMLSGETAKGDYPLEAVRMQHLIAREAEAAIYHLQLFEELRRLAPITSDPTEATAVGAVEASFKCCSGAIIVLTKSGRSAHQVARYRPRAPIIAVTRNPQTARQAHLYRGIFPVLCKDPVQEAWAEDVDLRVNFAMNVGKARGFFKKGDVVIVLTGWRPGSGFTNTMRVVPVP
# Experiment: luminescent pyruvate kinase-luciferase coupled assay
# Type: biochemical
# Conditions: not given
# Summary of the method: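 Human PKM2 activity is read by luminescence in a pyruvate kinase–luciferase coupled format. AC50 values are the average of three separate experiments. Maximum response is the % activation at 57 μM of test compound, normalized as described in the supporting information.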
row,"PKM2 activation, result in words",Compound
1,retained activity,Cc1ccc(NS(=O)(=O)c2cc3c(cc2N(C)C)NC(=O)CC3)cc1C [Compound 52]
2,loss of activity,Cc1ccc(NS(=O)(=O)c2cc3c(cc2N2CCC(N(C)C)C2)NC(=O)CC3)cc1C (stereo not shown) [Compound 56]
3,loss of activity,Cc1ccc(NS(=O)(=O)c2cc3c(cc2N2CCCCC2)NC(=O)CC3)cc1C [Compound 57]
4,no activity,Cc1ccc(NS(=O)(=O)c2cc(Br)cc3c2NC(=O)CC3)cc1C [Compound 74b]
5,retained activity,CNc1cc2c(cc1S(=O)(=O)Nc1ccc(C)c(C)c1)CCC(=O)N2 [Compound 54]
6,no activity,Cc1ccc(NS(=O)(=O)c2cc(Br)cc3c2NC(=O)CC3)cc1Cl [Compound 75b]
7,inactive,Cc1ccc(NS(=O)(=O)c2cc(N[C@@H](C)CO)cc3c2NC(=O)CC3)cc1Cl [Compound 77b]
8,inactive,Cc1ccc(NS(=O)(=O)c2cc(N[C@@H](C)CO)cc3c2NC(=O)CC3)cc1C [Compound 76b]

# Same assay, conditions: (S)- vs (R)-alaninol derivative
row,fold more potent than its enantiomer [fold],Compound
1,4,Cc1ccc(NS(=O)(=O)c2cc3c(cc2N[C@@H](C)CO)NC(=O)CC3)cc1C [Compound 63]

# Same assay, conditions: hPK M2 AC50, average from three separate experiments
row,Compound,AC50 [µM]
1,CC(=O)N1CCc2cc(S(=O)(=O)Nc3ccc(C)c(C)c3)ccc21 [Compound 22],1.5
2,Cc1ccc(NS(=O)(=O)c2ccc3c(c2)CCCC(=O)N3)cc1C [Compound 16],7.1
3,Cc1ccc(NS(=O)(=O)c2ccc3c(c2)oc(=O)n3C)cc1C [Compound 18],4.3
4,CC(=O)N1CCCc2cc(S(=O)(=O)Nc3ccc(C)c(C)c3)ccc21 [Compound 14],9
5,Cc1ccc(NS(=O)(=O)c2ccc3c(c2)CC(=O)N3C)cc1C [Compound 21],2.3
6,Cc1ccc(NS(=O)(=O)c2ccc3c(c2)CCC(C)(C)O3)cc1C [Compound 10],10

# Next, values leading:
row,AC50 [µM],Compound
1,> 20,Cc1ccc(NS(=O)(=O)c2ccc(F)cc2)cc1C [Compound 6]
2,6,Cc1ccc(NS(=O)(=O)c2ccc3c(c2)N(C)CCO3)cc1C [Compound 19]
3,0.94,Cc1ccc(NS(=O)(=O)c2ccc(N3CCCC3=O)cc2)cc1C [Compound 20]
4,18.4,Cc1ccc(NS(=O)(=O)c2ccc3ccccc3c2)cc1C [Compound 7]
5,6.9,CC(=O)Nc1ccc(S(=O)(=O)Nc2ccc(C)c(C)c2)cc1 [Compound 17]
6,> 20,Cc1ccc(NS(=O)(=O)c2cccc(C(=O)O)c2)cc1C [Compound 5]
7,13.4,Cc1ccc(NS(=O)(=O)c2ccc3c(c2)NC(=O)CO3)cc1C [Compound 11]
8,13.1,CC(=O)Nc1cccc(S(=O)(=O)Nc2ccc(C)c(C)c2)c1 [Compound 13]
9,18.3,Cc1ccc(NS(=O)(=O)c2cccc(Cl)c2)cc1C [Compound 8]
10,> 20,Cc1ccc(NS(=O)(=O)c2ccc3[nH]c(=O)[nH]c3c2)cc1C [Compound 12]
11,8.3,Cc1ccc(NS(=O)(=O)c2ccc3c(c2)CC(=O)N3)cc1C [Compound 15]
12,17.3,COc1ccc(S(=O)(=O)Nc2ccc(C)c(C)c2)cc1 [Compound 9]

# Test system: not listed separately
# Experiment: in vitro microsomal stability, human liver microsomes
# Type: in vitro ADME
# Conditions: not given
row,half-life [min],Compound
1,< 25,Cc1ccc(NS(=O)(=O)c2cc3c(cc2N(C)C)NC(=O)CC3)cc1C [Compound 52]
2,< 25,CNc1cc2c(cc1S(=O)(=O)Nc1ccc(C)c(C)c1)CCC(=O)N2 [Compound 54]
3,< 20,Cc1ccc(NS(=O)(=O)c2ccc3c(c2)CCC(=O)N3)cc1C [Compound 3]

# Test system: not listed separately
# Experiment: Caco-2 permeability
# Type: in vitro ADME
# Conditions: human, Caco-2, Caco-2 Permeability Efflux Ratio
row,efflux ratio,Compound
1,≤ 1,O=C1CCc2cc(S(=O)(=O)Nc3ccc(F)c(Cl)c3)c(F)cc2N1 [Compound 66]
2,≤ 1,Cc1ccc(NS(=O)(=O)c2cc3c(cc2F)NC(=O)CC3)cc1Cl [Compound 64]
3,< 1,Cc1ccc(NS(=O)(=O)c2ccc3c(c2)CCC(=O)N3)cc1C [Compound 3]

# Test system: Caco-2
# Experiment: Caco-2 permeability
# Type: in vitro ADME
# Conditions: A–B
row,Caco-2 Permeability Papp (A–B),Compound
1,"1.61 10^−6, cm/s",C[C@@H](CO)Nc1cc2c(cc1S(=O)(=O)Nc1ccc(F)c(Cl)c1)CCC(=O)N2 [Compound 69]
2,"1.13 10^−6, cm/s",Cc1ccc(NS(=O)(=O)c2cc3c(cc2N[C@@H](C)CO)NC(=O)CC3)cc1Cl [Compound 68]
3,"9.38 10^−6, cm/s",O=C1CCc2cc(S(=O)(=O)Nc3ccc(F)c(Cl)c3)c(F)cc2N1 [Compound 66]
4,"6.22 10^−6, cm/s",Cc1ccc(NS(=O)(=O)c2cc3c(cc2F)NC(=O)CC3)cc1Cl [Compound 64]
5,"14.9 10^−6, cm/s",Cc1ccc(NS(=O)(=O)c2ccc3c(c2)CCC(=O)N3)cc1C [Compound 3]

# Same assay, conditions: B–A
row,Caco-2 Permeability Papp (B–A),Compound
1,"17.52 10^−6, cm/s",C[C@@H](CO)Nc1cc2c(cc1S(=O)(=O)Nc1ccc(F)c(Cl)c1)CCC(=O)N2 [Compound 69]
2,"11.9 10^−6, cm/s",Cc1ccc(NS(=O)(=O)c2cc3c(cc2N[C@@H](C)CO)NC(=O)CC3)cc1Cl [Compound 68]
3,"7.91 10^−6, cm/s",O=C1CCc2cc(S(=O)(=O)Nc3ccc(F)c(Cl)c3)c(F)cc2N1 [Compound 66]
4,"6.24 10^−6, cm/s",Cc1ccc(NS(=O)(=O)c2cc3c(cc2F)NC(=O)CC3)cc1Cl [Compound 64]
5,"12.21 10^−6, cm/s",Cc1ccc(NS(=O)(=O)c2ccc3c(c2)CCC(=O)N3)cc1C [Compound 3]
